Experiments:
[1] = Clearance in rat liver microsomes at 0.5 uM measured up to 45 mins in presence of NADPH by HPLC-MS/MS analysis; format: ADME, Microsome
[2] = target: Beta-2 adrenergic receptor (Homo sapiens, UniProt P07550); test: Antagonist activity at human beta2 adrenoceptor
[3] = target: Voltage-gated potassium channel, IKs; KCNQ1(Kv7.1)/KCNE1(MinK) (Homo sapiens, UniProt P15382+P51787); test: Inhibition of human KCNQ1/KCNE1
[4] = target: T1, Aryl hydrocarbon receptor (Homo sapiens, UniProt P35869); test: Agonist activity at human aryl hydrocarbon receptor
T1 sequence (P35869 whole entry): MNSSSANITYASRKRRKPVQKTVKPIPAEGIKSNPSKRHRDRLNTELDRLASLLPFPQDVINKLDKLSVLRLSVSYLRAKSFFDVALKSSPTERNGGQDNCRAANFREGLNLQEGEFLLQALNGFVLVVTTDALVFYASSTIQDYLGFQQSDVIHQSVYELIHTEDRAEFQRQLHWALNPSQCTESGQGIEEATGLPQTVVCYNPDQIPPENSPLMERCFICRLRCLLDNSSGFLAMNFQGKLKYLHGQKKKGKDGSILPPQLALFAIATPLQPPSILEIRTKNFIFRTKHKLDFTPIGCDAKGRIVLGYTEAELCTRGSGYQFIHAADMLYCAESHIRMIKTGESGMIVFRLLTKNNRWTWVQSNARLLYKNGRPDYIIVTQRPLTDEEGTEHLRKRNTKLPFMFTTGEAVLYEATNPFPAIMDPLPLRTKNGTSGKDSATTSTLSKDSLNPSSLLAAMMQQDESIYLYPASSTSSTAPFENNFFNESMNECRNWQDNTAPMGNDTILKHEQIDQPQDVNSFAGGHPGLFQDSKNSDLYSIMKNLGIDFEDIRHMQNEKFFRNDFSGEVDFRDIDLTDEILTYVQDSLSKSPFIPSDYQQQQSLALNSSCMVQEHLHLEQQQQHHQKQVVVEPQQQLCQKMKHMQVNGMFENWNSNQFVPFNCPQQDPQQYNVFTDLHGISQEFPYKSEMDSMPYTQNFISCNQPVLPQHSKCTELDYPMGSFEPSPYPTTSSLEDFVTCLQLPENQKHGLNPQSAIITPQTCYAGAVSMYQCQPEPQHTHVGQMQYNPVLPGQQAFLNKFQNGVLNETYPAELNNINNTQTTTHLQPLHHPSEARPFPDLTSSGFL

[5] = target: Acetylcholinesterase (Homo sapiens, UniProt P22303); test: Inhibition of AChE (unknown origin)
Sequence of Acetylcholinesterase (P22303 whole entry): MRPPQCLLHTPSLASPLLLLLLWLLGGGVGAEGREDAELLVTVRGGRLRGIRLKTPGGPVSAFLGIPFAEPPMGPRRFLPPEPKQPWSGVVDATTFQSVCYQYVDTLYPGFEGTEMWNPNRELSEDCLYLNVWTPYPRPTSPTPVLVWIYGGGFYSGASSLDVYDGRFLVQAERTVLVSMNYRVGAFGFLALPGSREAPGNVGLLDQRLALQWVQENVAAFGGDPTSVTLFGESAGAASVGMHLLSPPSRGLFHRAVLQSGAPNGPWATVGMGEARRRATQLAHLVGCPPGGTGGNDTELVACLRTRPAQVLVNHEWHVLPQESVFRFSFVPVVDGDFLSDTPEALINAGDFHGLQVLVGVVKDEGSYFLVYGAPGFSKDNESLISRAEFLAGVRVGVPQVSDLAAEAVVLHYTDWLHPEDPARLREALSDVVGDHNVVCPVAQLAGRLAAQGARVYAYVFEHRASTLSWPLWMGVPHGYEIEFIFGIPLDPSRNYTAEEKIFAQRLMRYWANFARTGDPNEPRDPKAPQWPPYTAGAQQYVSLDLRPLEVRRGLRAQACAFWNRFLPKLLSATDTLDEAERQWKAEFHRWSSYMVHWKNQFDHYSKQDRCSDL

[6] = target: Voltage-dependent L-type calcium channel subunit alpha-1C (Homo sapiens, UniProt Q13936); test: Inhibition of human L-type CaV1.2
Sequence of Voltage-dependent L-type calcium channel subunit alpha-1C (Q13936 whole entry): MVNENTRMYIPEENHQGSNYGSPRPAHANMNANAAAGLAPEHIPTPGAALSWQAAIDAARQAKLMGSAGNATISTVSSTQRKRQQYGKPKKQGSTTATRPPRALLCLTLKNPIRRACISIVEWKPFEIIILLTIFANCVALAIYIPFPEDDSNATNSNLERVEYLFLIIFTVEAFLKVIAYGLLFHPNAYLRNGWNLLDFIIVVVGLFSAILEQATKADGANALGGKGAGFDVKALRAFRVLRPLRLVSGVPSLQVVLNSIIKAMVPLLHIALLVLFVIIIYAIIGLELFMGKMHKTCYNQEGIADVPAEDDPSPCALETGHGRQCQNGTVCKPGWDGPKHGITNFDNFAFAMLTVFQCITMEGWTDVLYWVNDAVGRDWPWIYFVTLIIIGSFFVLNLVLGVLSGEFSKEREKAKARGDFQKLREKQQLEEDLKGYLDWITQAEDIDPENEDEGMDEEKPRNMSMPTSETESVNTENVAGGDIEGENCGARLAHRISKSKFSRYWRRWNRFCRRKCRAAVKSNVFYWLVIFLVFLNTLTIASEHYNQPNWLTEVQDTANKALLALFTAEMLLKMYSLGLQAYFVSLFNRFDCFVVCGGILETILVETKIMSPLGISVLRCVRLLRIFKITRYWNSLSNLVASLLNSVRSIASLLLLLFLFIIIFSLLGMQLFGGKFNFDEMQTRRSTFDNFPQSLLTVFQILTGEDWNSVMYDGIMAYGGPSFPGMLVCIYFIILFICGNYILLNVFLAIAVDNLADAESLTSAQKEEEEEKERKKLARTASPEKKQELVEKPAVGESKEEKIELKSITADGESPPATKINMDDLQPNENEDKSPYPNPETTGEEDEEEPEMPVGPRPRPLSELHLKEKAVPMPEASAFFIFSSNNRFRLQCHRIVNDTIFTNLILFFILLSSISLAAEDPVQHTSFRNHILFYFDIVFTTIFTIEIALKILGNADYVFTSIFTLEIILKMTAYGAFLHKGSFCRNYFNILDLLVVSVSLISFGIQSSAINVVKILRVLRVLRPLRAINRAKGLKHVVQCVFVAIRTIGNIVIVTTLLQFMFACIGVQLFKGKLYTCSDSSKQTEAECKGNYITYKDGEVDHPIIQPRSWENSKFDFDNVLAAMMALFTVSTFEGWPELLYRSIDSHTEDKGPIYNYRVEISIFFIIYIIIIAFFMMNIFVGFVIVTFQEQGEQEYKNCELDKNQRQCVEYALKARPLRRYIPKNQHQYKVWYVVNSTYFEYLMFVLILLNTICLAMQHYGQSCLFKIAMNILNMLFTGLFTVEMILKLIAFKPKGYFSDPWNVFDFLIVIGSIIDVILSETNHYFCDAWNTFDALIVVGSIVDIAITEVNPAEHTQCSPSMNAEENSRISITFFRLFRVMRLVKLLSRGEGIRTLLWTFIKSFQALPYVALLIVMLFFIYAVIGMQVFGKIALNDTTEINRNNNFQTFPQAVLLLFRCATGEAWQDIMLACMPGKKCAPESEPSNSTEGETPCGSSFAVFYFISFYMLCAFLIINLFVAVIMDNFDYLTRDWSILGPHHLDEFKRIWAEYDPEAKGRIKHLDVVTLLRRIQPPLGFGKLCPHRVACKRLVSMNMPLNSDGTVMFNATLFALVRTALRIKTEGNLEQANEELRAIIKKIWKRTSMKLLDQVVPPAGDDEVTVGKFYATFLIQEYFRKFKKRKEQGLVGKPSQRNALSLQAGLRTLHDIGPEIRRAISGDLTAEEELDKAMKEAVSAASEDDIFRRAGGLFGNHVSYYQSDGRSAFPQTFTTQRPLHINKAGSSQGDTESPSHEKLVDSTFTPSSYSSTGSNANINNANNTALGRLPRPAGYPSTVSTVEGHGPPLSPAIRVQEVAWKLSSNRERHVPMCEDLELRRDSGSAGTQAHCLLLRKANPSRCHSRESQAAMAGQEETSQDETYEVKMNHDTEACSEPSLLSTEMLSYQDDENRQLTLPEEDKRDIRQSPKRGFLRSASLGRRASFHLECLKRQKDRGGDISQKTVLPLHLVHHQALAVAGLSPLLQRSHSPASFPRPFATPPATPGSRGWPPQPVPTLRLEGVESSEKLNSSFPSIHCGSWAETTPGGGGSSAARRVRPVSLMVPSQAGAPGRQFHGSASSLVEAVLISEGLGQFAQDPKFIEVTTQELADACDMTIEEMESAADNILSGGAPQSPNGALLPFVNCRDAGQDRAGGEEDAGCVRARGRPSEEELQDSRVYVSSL

[7] = test system: Plasmodium falciparum; test: (§1) Antiplasmodial activity against Plasmodium falciparum 3D7A asexual erythrocytic stage assessed as reduction in [3H]hypoxanthine incorporation preincubated for 48 hrs followed by [3H]hypoxanthine addition and measured after 24 hrs by microbeta scintillation counting method; format: functional, organism-based
[8] = test system: Plasmodium falciparum; test: as §1, with “3D7A harboring with PKG T618Q mutant” for “3D7A”, “72” for “48”; format: functional, organism-based
[9] = target: T2, Calcium-dependent protein kinase 4 (Plasmodium falciparum (isolate 3D7), UniProt Q8IBS5); test: Binding affinity to CDPK4 in Plasmodium falciparum 3D7 blood stage extract incubated for 1 hr by kinobeads based pull down assay; conditions: read-out: Kd(app)
T2 sequence (Q8IBS5 whole entry): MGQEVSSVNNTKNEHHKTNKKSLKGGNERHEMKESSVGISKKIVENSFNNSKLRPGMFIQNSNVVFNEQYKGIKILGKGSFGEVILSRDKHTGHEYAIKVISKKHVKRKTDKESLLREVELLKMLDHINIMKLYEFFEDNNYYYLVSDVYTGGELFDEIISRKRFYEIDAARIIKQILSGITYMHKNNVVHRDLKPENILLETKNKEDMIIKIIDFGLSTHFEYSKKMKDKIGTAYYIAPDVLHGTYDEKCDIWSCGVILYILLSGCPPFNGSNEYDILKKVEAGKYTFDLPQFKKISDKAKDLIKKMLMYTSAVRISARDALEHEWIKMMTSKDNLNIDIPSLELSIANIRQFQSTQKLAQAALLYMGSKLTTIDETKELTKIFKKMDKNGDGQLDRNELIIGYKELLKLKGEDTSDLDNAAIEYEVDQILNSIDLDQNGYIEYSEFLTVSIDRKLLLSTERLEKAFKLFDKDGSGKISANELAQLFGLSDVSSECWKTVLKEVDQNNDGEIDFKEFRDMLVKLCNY
How it was run: (§2)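 Chemoproteomic competition used kinobeads or Sepharose beads derivatized with ligand at 1 mM. Free compound was tested at six concentrations between 0.08 and 20 μM, in two independent experiments. Proteins were SP3-digested, TMT 10-plex labelled and measured by LC-MS/MS. IC50s came from competition curves, and apparent Kd was corrected for protein depletion by the beads.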

[10] = target: Calcium-dependent protein kinase 1 (Plasmodium falciparum, UniProt P62344); test: Binding affinity to CDPK1 in Plasmodium falciparum 3D7 blood stage extract incubated for 1 hr in presence of ATP-competitive kinase inhibitor by kinobeads based pull down assay; conditions: read-out: Kd(app); how it was run: as §2
Sequence of Calcium-dependent protein kinase 1 (P62344 whole entry): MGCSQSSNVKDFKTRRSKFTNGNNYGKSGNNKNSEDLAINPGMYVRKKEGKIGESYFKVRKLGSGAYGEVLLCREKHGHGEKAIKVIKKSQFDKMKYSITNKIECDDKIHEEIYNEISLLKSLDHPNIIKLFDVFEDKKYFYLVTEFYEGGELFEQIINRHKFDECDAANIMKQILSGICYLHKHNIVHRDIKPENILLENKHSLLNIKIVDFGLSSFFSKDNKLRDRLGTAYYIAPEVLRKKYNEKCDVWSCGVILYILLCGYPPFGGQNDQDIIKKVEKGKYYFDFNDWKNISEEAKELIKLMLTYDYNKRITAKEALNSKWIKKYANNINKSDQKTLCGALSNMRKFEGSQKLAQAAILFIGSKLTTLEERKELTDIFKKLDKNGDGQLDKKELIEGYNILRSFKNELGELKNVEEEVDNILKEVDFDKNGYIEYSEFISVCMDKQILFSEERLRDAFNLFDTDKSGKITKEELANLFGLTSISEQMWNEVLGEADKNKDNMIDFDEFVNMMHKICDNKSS

[11] = Binding affinity to zinc finger (CCCH type) protein in Plasmodium falciparum 3D7 blood stage extract incubated for 1 hr in presence of ATP-competitive kinase inhibitor by kinobeads based pull down assay; conditions: read-out: Kd(app)
[12] = target: T3, Casein kinase I (Plasmodium falciparum (isolate 3D7), UniProt Q8IHZ9); test: Binding affinity to CK1 in Plasmodium falciparum 3D7 blood stage extract incubated for 1 hr by kinobeads based pull down assay; conditions: read-out: Kd(app)
T3 sequence (Q8IHZ9 whole entry): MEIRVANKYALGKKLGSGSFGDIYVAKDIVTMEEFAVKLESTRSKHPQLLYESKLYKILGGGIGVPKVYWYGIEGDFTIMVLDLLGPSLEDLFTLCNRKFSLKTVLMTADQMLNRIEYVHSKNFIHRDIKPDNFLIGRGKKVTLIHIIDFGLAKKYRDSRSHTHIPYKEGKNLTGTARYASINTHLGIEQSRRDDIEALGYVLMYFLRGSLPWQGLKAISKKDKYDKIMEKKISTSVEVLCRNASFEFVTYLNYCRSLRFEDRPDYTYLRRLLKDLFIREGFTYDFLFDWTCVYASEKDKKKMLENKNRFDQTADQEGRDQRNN
How it was run: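 Chemoproteomic competition binding: Sepharose beads derivatized at 1 mM with the immobilized ligand (kinobeads prepared likewise). Free compound competed at six concentrations, 0.08–20 μM. Proteins were SP3-digested, TMT 10-plex labelled and quantified by LC-MS/MS on an Orbitrap. IC50 from the competition curve; apparent Kd corrected for protein depletion by the beads. Two independent experiments.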

[13] = Binding affinity to GSK3 in Plasmodium falciparum 3D7 blood stage extract incubated for 1 hr by kinobeads based pull down assay; conditions: read-out: Kd(app)
How it was run: (§3)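 The free compound competed over six concentrations from 0.08 to 20 μM. Proteins were digested by a modified SP3 protocol, labelled with TMT 10-plex and quantified by LC-MS/MS. Apparent Kd was derived from IC50 corrected for bead depletion. Two independent experiments were run.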

[14] = Binding affinity to SRPK2 in Plasmodium falciparum 3D7 blood stage extract incubated for 1 hr in presence of ATP-competitive kinase inhibitor by kinobeads based pull down assay; conditions: read-out: Kd(app); how it was run: as §3

Sequence of Voltage-gated potassium channel, IKs; KCNQ1(Kv7.1)/KCNE1(MinK) (P51787 whole entry): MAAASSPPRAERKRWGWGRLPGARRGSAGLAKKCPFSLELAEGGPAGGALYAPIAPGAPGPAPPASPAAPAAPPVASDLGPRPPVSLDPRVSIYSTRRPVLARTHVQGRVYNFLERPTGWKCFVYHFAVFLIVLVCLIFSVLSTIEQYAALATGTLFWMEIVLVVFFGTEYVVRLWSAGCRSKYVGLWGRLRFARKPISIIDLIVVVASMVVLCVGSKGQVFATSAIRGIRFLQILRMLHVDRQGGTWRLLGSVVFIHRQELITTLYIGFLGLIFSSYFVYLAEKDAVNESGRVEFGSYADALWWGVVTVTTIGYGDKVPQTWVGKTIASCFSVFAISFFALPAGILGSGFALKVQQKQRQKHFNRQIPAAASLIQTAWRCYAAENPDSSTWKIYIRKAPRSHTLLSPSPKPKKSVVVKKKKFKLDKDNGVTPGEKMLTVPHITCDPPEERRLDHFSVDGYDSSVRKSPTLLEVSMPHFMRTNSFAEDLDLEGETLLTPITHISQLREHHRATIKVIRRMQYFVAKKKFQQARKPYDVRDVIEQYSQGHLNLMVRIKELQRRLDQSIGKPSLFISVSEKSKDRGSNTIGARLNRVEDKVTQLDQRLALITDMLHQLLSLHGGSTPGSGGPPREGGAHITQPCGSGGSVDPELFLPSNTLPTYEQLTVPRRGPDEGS
Sequence of Beta-2 adrenergic receptor (P07550 whole entry): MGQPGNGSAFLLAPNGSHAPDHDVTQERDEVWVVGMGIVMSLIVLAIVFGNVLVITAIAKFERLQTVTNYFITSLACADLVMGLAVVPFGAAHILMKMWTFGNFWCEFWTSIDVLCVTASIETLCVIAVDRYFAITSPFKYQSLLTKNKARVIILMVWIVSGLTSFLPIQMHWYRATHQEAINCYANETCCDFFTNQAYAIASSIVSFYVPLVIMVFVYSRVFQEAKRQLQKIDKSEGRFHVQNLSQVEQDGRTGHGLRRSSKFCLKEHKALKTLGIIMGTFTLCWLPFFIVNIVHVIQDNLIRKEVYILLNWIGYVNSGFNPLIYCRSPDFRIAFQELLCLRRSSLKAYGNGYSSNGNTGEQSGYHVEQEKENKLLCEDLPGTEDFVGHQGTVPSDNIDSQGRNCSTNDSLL

For Cc1cc(Nc2nccc(-c3sc(C4CCNCC4)nc3-c3ccc(F)cc3)n2)ccn1, the CLH [1] was 0.87 mL/min/g, the IC50 [2] was > 100 µM and the IC50 [3] was > 25 µM. The EC50 [4] was > 50 µM, the IC50 [5] was 0.4 µM and the IC50 [6] was > 30 µM. For the same compound, the EC50 [7] was 0.13 µM, the EC50 [8] was 0.12 µM and the Kd [9] was 0.05 µM. It also gave a Kd [10] of 0.05 µM, a Kd [11] of 3.9 µM and a Kd [12] of 0.15 µM. The Kd [13] was 0.09 µM and the Kd [14] was 0.19 µM.

Source: ChEMBL document CHEMBL4414601 (J Med Chem, 2019)
